Source: ChEMBL document CHEMBL1124035, “1-Amino-substituted 4-methyl-5H-pyrido[4,3-b]indoles (gamma-carbolines) as tricyclic analogues of ellipticines: a new class of antineoplastic agents” (1988)
pIC50: −log10 of the molar value.

Tests used:
Calf thymus DNA = test: Apparent DNA affinity constant; assay type: nucleic-acid assay; settings: Bos taurus
Summary of the method: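 Apparent DNA affinity constant was measured by competition with ethidium bromide. Buffer was 20 mM Na2HPO4/NaH2PO4, 0.1 M NaCl, 1 mM EDTA, pH 7.4, with calf thymus DNA at 10 μg/mL. Values are given in 10^6 M⁻¹.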

L1210 = test: Ability to reduce the cell count to 50% in L1210 culture cells; assay type: functional; settings: Mus musculus, read-out: ID50 (the source's name)
Summary of the method: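 L1210 cells in exponential growth in RPMI 1640 with 2 mM glutamine, penicillin/streptomycin and 10% FCS, 37 °C, 5% CO2. Drugs dissolved in distilled water were added to cells at 0.8 × 10^5 cells/mL for 48 h, then cells were counted. ID50 is the concentration halving cell proliferation versus controls, from regression of dose-response data; mean of two independent experiments.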

Mus musculus [1] = test: Antitumor activity against P388 leukemia in mice at a dose of 10 mg/kg administered intraperitoneally for 5 days; assay type: functional; settings: route intraperitoneal
Summary of the method: (§1)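 CDF1 hybrid male or female mice, 10 per group, were inoculated ip with 10^6 viable P388 cells on day 0. Drugs in distilled water were given ip (0.1 mL/10 g body weight) daily D1-5. Vehicle, 5-fluorouracil and BD 84 were given the same way. T/C = median survival day of treated / controls × 100; T/C > 128% was significant; cures counted at D60.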

Mus musculus [2] = test: (§2) Antitumor activity against P388 leukemia in mice at a dose of 50 mg/kg administered intraperitoneally for 5 days; assay type: functional, organism-based; set-up: dose 50 mg/kg
Summary of the method: (§3)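 CDF1 hybrid male or female mice, 10 per group, were inoculated ip on day 0 with 10^6 viable P388 leukemia cells. Drug in distilled water was given ip (0.1 mL/10 g body weight) daily on days 1-5, with vehicle, 5-fluorouracil and BD 84 controls given the same way. T/C = median survival of treated/controls × 100; T/C > 128% counted as significant.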

Mus musculus [3] = test: Antitumor activity against P388 leukemia in mice at a dose of 100 mg/kg administered intraperitoneally for 5 days; assay type: functional, organism-based; set-up: dose 100 mg/kg; summary of the method: as §1
Mus musculus [4] = test: Antitumor activity against P388 leukemia in mice at a dose of 12 mg/kg administered intraperitoneally for 5 days; assay type: functional; settings: route intraperitoneal; summary of the method: as §1
Mus musculus [5] = test: Antitumor activity against P388 leukemia in mice at a dose of 24 mg/kg administered intraperitoneally for 5 days; assay type: functional; settings: route intraperitoneal; summary of the method: as §3
Mus musculus [6] = test: Antitumor activity against P388 leukemia in mice at a dose of 6 mg/kg administered intraperitoneally for 5 days; assay type: functional; settings: route intraperitoneal; summary of the method: as §3
Mus musculus [7] = test: as §2; assay type: functional; settings: route intraperitoneal; summary of the method: as §3
Mus musculus [8] = test: Median survival day in B16 melanoma infected mice when a dose of 10 mg/kg administered intraperitoneally; assay type: functional; settings: route intraperitoneal
Summary of the method: (§4)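 B16 melanoma in hybrid BD F1 mice. At D0 each mouse was inoculated ip with 0.5 mL of homogenate made from 1 g of tumour in 10 mL of physiological serum. Compounds were given ip daily at the stated doses for 9 days (D1-9), with cis-platinum 0.5 mg/kg under the same schedule as positive control.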

Mus musculus [9] = test: Median survival day in B16 melanoma infected mice when a dose of 2.5 mg/kg administered intraperitoneally; assay type: functional; settings: route intraperitoneal; summary of the method: as §4
Mus musculus [10] = test: Median survival day in B16 melanoma infected mice when a dose of 5 mg/kg administered intraperitoneally; assay type: functional; settings: route intraperitoneal; summary of the method: as §4
Mus musculus [11] = test: Median survival day in B16 melanoma infected mice when a dose of 1.25 mg/kg administered intraperitoneally; assay type: functional; settings: route intraperitoneal; summary of the method: as §4
Mus musculus [12] = test: Weight change in g when a dose of 10 mg/kg administered intraperitoneally to B16 melanoma infected mice; assay type: functional; settings: route intraperitoneal
Summary of the method: (§5)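 Hybrid BDF1 mice were inoculated ip at D0 with 0.5 mL of B16 melanoma homogenate (1 g tumor in 10 mL physiological serum). Drug was given ip daily on days 1-9, with cis-platinum 0.5 mg/kg as positive control on the same schedule.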

Mus musculus [13] = test: Median survival day of P388 leukemia model when a dose of 10 mg/kg administered intraperitoneally; assay type: functional; settings: route intraperitoneal
Summary of the method: (§6)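 P388 leukaemia in CDF1 hybrid mice, 10 per group. At D0, 10^6 viable cells were inoculated ip, followed by a single ip dose of drug in distilled water on D1. Weight change, median survival day, T/C (treated/control median survival × 100) and survivors at D30 were recorded. Controls were 20 mice.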

Mus musculus [14] = test: Median survival day of P388 leukemia model when a dose of 20 mg/kg administered intraperitoneally; assay type: functional; settings: route intraperitoneal; summary of the method: as §6
Mus musculus [15] = test: Median survival day of P388 leukemia model when a dose of 40 mg/kg administered intraperitoneally to mice; assay type: functional; settings: route intraperitoneal; summary of the method: as §6
Mus musculus [16] = test: Median survival day of P388 leukemia model when a dose of 5 mg/kg administered intraperitoneally; assay type: functional; settings: route intraperitoneal; summary of the method: as §6
Mus musculus [17] = test: Antitumor activity against P388 cells at a dose of 20 mg/kg administered intraperitoneally to P388 leukemia model; assay type: functional; settings: route intraperitoneal
Summary of the method: (§7)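 Mice were inoculated ip with 10^6 P388 leukemia cells at D0, then given a single ip drug dose on D1. Weight change was recorded. T/C % = median survival day of treated / controls × 100; survivors counted at D30; 10 mice per dose group, 20 controls.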

Mus musculus [18] = test: Antitumor activity against P388 cells at a dose of 40 mg/kg administered intraperitoneally to P388 leukemia model; assay type: functional; settings: route intraperitoneal; summary of the method: as §7
Mus musculus [19] = test: Antitumor activity against P388 cells at a dose of 5 mg/kg administered intraperitoneally to P388 leukemia model; assay type: functional; settings: route intraperitoneal; summary of the method: as §7
Mus musculus [20] = test: Antitumor activity against P388 leukemia in mice at a dose of 0.625 mg/kg administered intraperitoneally for 5 days; assay type: functional; settings: route intraperitoneal; summary of the method: as §1
Mus musculus [21] = test: Antitumor activity against P388 cells at a dose of 10 mg/kg administered intraperitoneally to P388 leukemia model; assay type: functional; settings: route intraperitoneal; summary of the method: as §7
Mus musculus [22] = test: Weight change in g when a dose of 5 mg/kg administered intraperitoneally to B16 melanoma infected mice; assay type: functional; settings: route intraperitoneal; summary of the method: as §5
Mus musculus [23] = test: Weight change in g when a dose of 5 mg/kg administered intraperitoneally to P388 leukemia mice model; assay type: functional; settings: route intraperitoneal
Summary of the method: (§8)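 P388 model with a single ip dose. Mice (10 per group) were inoculated ip at D0 with 10^6 P388 cells and given one ip drug dose at D1. Body-weight change (g), median survival day, T/C and survivors at D30 were recorded.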

Mus musculus [24] = test: Antitumor activity against P388 leukemia in mice at a dose of 1.25 mg/kg administered intraperitoneally for 5 days; assay type: functional; settings: route intraperitoneal; summary of the method: as §1
Mus musculus [25] = test: Antitumor activity against B16 melanoma infected mice at a dose of 1.25 mg/kg administered intraperitoneally; assay type: functional; settings: route intraperitoneal
Summary of the method: (§9)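 Hybrid BD F1 mice were inoculated ip at D0 with 0.5 mL of B16 melanoma homogenate (1 g tumor in 10 mL physiological serum). Drugs were given ip daily D1-9. Cisplatin 0.5 mg/kg was the positive control under the same schedule.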

Mus musculus [26] = test: Antitumor activity against B16 melanoma infected mice at a dose of 10 mg/kg administered intraperitoneally; assay type: functional; settings: route intraperitoneal; summary of the method: as §9
Mus musculus [27] = test: Antitumor activity against B16 melanoma infected mice at a dose of 2.5 mg/kg administered intraperitoneally; assay type: functional; settings: route intraperitoneal; summary of the method: as §9
Mus musculus [28] = test: Antitumor activity against B16 melanoma infected intraperitoneally; assay type: functional; summary of the method: as §9
Mus musculus [29] = test: Weight change in g when a dose of 10 mg/kg administered intraperitoneally to P388 leukemia mice model; assay type: functional; settings: route intraperitoneal; summary of the method: as §8
Mus musculus [30] = test: Weight change in g when a dose of 2.5 mg/kg administered intraperitoneally to B16 melanoma infected mice; assay type: functional; settings: route intraperitoneal; summary of the method: as §5
Mus musculus [31] = test: Weight change in g when a dose of 20 mg/kg administered intraperitoneally to P388 leukemia mice model; assay type: functional; settings: route intraperitoneal; summary of the method: as §8
Mus musculus [32] = test: Weight change in g when a dose of 40 mg/kg administered intraperitoneally to P388 leukemia mice model; assay type: functional; settings: route intraperitoneal; summary of the method: as §8
Mus musculus [33] = test: Antitumor activity against P388 leukemia in mice at a dose of 2.5 mg/kg administered intraperitoneally for 5 days; assay type: functional; settings: route intraperitoneal; summary of the method: as §1
Mus musculus [34] = test: Antitumor activity against P388 leukemia in mice at a dose of 20 mg/kg administered intraperitoneally; assay type: functional, organism-based; set-up: dose 20 mg/kg; summary of the method: as §1
Mus musculus [35] = test: Survivors at day 30 when a dose of 10 mg/kg to P388 leukemia mice model; 0/10; assay type: functional; summary of the method: as §6
Mus musculus [36] = test: Survivors at day 30 when a dose of 20 mg/kg to P388 leukemia mice model; 0/10; assay type: functional; summary of the method: as §6
Mus musculus [37] = test: Survivors at day 30 when a dose of 40 mg/kg to P388 leukemia mice model; 0/10; assay type: functional
Mus musculus [38] = test: Survivors at day 30 when a dose of 5 mg/kg to P388 leukemia mice model; 0/10; assay type: functional
Mus musculus [39] = test: Survivors at day 60 when a dose of 1.25 mg/kg to B16 melanoma infected mice; 0/10; assay type: functional
Mus musculus [40] = test: Survivors at day 60 when a dose of 5 mg/kg to B16 melanoma infected mice; 0/10; assay type: functional
Mus musculus [41] = test: Survivors at day 60 when a dose of 10 mg/kg to B16 melanoma infected mice; 0/10; assay type: functional
Mus musculus [42] = test: Antitumor activity against P388 leukemia in intraperitoneally for 5 days; assay type: functional; summary of the method: as §1
Mus musculus [43] = test: Weight change in g when a dose of 1.25 mg/kg administered intraperitoneally to mice; assay type: functional; settings: route intraperitoneal; summary of the method: as §5
Mus musculus [44] = test: Survivors at day 60 when a dose of 2.5 mg/kg to B16 melanoma infected mice; 0/10; assay type: functional

`Cc1c[nH]c(NCCCN(C)C)c2c3ccccc3nc1-2` gave a K aff (Calf thymus DNA) of 130000 M⁻¹, a pIC50 (L1210) of 6.80 and a T/C (Mus musculus [1]) of 129%. The T/C (Mus musculus [2]) was “Toxic”.
In the case of `CCN(CC)CCCNc1ncc(C)c2c1c1ccccc1n2C`, the K aff (Calf thymus DNA) was 160000 M⁻¹, the pIC50 (L1210) was 6.14 and the T/C (Mus musculus [3]) was “Toxic”. The T/C (Mus musculus [4]) was 110%, the T/C (Mus musculus [5]) was 118% and the T/C (Mus musculus [6]) was 105%. It also gave a T/C (Mus musculus [7]) of 131%.
Work on `Cc1c[nH]c(NCCCN(C)C)c2c3cc(O)ccc3nc1-2` yielded a K aff (Calf thymus DNA) of 210000 M⁻¹, a pIC50 (L1210) of 7.05 and a Median survival day (Mus musculus [8]) of 11.7. For the same compound, the Median survival day (Mus musculus [9]) was 38.75, the Median survival day (Mus musculus [10]) was 44 and the Median survival day (Mus musculus [11]) was 32. The Weight change (Mus musculus [12]) was 0.5 g, the Median survival day (Mus musculus [13]) was 15.25 and the Median survival day (Mus musculus [14]) was 15.5. The Median survival day (Mus musculus [15]) was 15.3, the Median survival day (Mus musculus [16]) was 15.3 and the T/C (Mus musculus [17]) was 142%. For the same compound, the T/C (Mus musculus [18]) was 139%, the T/C (Mus musculus [19]) was 139% and the T/C (Mus musculus [20]) was 139%. For the same compound, the T/C (Mus musculus [21]) was 139%, the Weight change (Mus musculus [22]) was 2.4 g and the Weight change (Mus musculus [23]) was -0.1 g. For the same compound, the T/C (Mus musculus [24]) was 150%, the T/C (Mus musculus [1]) was 148% and the T/C (Mus musculus [25]) was 116%. For the same compound, the T/C (Mus musculus [26]) was 42%, the T/C (Mus musculus [27]) was 141% and the T/C (Mus musculus [28]) was 160%. For the same compound, the Weight change (Mus musculus [29]) was 0.3 g, the Weight change (Mus musculus [30]) was 1.8 g and the Weight change (Mus musculus [31]) was -0.8 g. For the same compound, the Weight change (Mus musculus [32]) was -1.4 g, the T/C (Mus musculus [33]) was 145% and the T/C (Mus musculus [34]) was “Toxic”. It also gave a Survivors (Mus musculus [35]) of 0, a Survivors (Mus musculus [36]) of 0 and a Survivors (Mus musculus [37]) of 0. The Survivors (Mus musculus [38]) was 0, the Survivors (Mus musculus [39]) was 0 and the Survivors (Mus musculus [40]) was 0. It also gave a Survivors (Mus musculus [41]) of 0, a T/C (Mus musculus [42]) of 186% and a Weight change (Mus musculus [43]) of 2.8 g. For the same compound, the Survivors (Mus musculus [44]) was 0.
